Test results taken from ChEMBL document CHEMBL1765055 (J Med Chem, 2011).
Several values for one entry are separate records, joined by “and”; a condition that tells them apart may be missing. Identical values can stand only once. Non-standard residues stand in square brackets, D forms with d. Residues, ends and D or L forms follow the SMILES beside them. N(4-hydroxyphenethyl)Gly = O=C(O)CNCCc1ccc(O)cc1; Gly(N-4-hydroxybenzyl) = O=C(O)CNCc1ccc(O)cc1; N(1S-Me-propyl)Gly = CC[C@H](C)NCC(=O)O

Legend:
[1] = biological target: T1, Neurotensin receptor type 2 (Homo sapiens, UniProt O95665); experiment: Displacement of [3H]NT from human NTS2 receptor expressed in HEK293 cells; format: cell-based
T1 sequence (O95665 whole entry): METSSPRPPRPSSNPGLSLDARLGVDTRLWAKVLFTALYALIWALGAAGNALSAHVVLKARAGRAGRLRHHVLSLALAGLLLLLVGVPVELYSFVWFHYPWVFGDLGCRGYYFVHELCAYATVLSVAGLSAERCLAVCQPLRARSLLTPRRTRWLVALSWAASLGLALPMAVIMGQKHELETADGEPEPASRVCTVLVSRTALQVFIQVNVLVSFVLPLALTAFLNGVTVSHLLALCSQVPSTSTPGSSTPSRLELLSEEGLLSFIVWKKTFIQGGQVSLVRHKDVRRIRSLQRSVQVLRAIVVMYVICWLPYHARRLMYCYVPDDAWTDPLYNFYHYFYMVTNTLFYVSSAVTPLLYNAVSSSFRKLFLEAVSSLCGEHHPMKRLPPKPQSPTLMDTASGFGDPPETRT

[2] = biological target: T2, Neurotensin receptor type 1 (Homo sapiens, UniProt P30989); experiment: Displacement of [3H]neurotensin from human NTS1 receptor expressed in CHO cells; format: cell-based
T2 sequence (P30989 whole entry): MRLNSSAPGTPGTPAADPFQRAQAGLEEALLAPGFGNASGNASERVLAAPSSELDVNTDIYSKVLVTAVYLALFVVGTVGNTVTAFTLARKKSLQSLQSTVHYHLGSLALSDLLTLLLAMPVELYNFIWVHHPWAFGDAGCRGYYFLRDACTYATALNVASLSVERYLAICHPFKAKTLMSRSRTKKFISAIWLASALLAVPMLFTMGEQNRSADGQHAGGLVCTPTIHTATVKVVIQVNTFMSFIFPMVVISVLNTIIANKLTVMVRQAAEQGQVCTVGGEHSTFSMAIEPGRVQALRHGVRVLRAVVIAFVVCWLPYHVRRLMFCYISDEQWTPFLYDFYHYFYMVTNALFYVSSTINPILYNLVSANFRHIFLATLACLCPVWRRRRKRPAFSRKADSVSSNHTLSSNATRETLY

[3] = biological target: T1, Neurotensin receptor type 2; experiment: Agonist activity at human NTS2 receptor expressed in HEK293 cells assessed as inhibition of constitutive activity on MAPK-mediated luciferase activity; format: functional, cell-based
Homo sapiens = organism: Homo sapiens; experiment: Selectivity ratio of Ki for human NTS1 to Ki for human NTS2
[4] = biological target: T1, Neurotensin receptor type 2; experiment: Ratio of compound Emax to neurotensin Emax for human NTS2 receptor
[5] = biological target: T1, Neurotensin receptor type 2; experiment: Agonist activity at human NTS2 receptor expressed in HEK293 cells assessed as inhibition of constitutive activity on MAPK-mediated luciferase activity at 3 uM in presence of SR142948A; format: functional, cell-based
Summary of the method: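 HEK 293 cells transiently expressing hNTS2 plus Elk1 trans-activator/luciferase reporter plasmids were reseeded in 1% FBS medium. They received 3 μM compound together with graded concentrations of the antagonist SR142948A for 24 h at 37 °C. Luciferase luminescence was measured as the readout of constitutive MAPK activity. Mean curves came from 7–11 independent experiments in triplicate.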

[6] = biological target: T2, Neurotensin receptor type 1; experiment: Ratio of compound Emax to neurotensin Emax for human NTS1 receptor

| Molecule | Ki [1] | Ki [2] | Ratio Ki (Homo sapiens) | other results |
| --- | --- | --- | --- | --- |
| CC[C@H](C)[C@H](NC(=O)CN(CCc1ccccn1)C(=O)[C@@H]1CCCN1C(=O)[C@H](CCCNC(=N)N)NC(=O)[C@@H](N)CCCNC(=N)N)C(=O)N[C@@H](CC(C)C)C(=O)O | 100 nM | – | – | – |
| CC[C@H](C)[C@H](NC(=O)CN(CCc1ccc(O)cc1)C(=O)[C@@H]1CCCN1C(=O)[C@H](CCCNC(=N)N)NC(=O)[C@@H](N)CCCCN)C(=O)N[C@@H](CC(C)C)C(=O)O (H-KRP[N(4-hydroxyphenethyl)Gly]IL-OH) | 4.4 nM | 8.3 µM | 1900 | EC50 [3]: 690 nM; Emax [4]: 4.6 |
| CC[C@H](C)[C@H](NC(=O)CN(Cc1ccc(O)cc1)C(=O)[C@@H]1CCCN1C(=O)[C@H](CCCCN)NC(=O)[C@@H](N)CCCCN)C(=O)N[C@@H](CC(C)C)C(=O)O (H-KKP[Gly(N-4-hydroxybenzyl)]IL-OH) | 1000 nM | 30 µM | 30 | – |
| H-RRPYAL-OH [listing 2 of 2 here] | – | – | 1.6 | – |
| CC[C@H](C)[C@H](NC(=O)[C@H](Cc1ccc(O)cc1)NC(=O)[C@@H]1CCCN1C(=O)[C@H](CCCCN)NC(=O)[C@@H](N)CCCCN)C(=O)N[C@@H](CC(C)C)C(=O)O | 6.1 nM | – | – | – |
| CC[C@H](C)[C@H](NC(=O)[C@H](CC1=CC=C(O)CC1)NC(=O)[C@@H]1CCCN1C(=O)[C@H](CCCNC(=N)N)NC(=O)[C@@H](N)CCCNC(=N)N)C(=O)N[C@@H](CC(C)C)C(=O)O | – | – | – | Kd [1]: 1.2 nM |
| H-RRPAIL-OH [listing 1 of 2 here] | – | – | 16 | – |
| H-ARPYIL-OH | 56 nM | 0.0046 µM | 0.082 | – |
| H-RAPYIL-OH [listing 2 of 2 here] | – | – | 0.46 | – |
| H-RRAYIL-OH [listing 1 of 2 here] | – | – | 0.41 | – |
| H-RRPAIL-OH [listing 2 of 2 here] | 83 nM | 1.3 µM | – | – |
| H-RRAYIL-OH [listing 2 of 2 here] | 63 nM | 0.026 µM | – | – |
| CC[C@H](C)[C@H](NC(=O)CN(CCc1ccc(O)cc1)C(=O)[C@@H]1CCCN1C(=O)[C@H](CCCCN)NC(=O)[C@@H](N)CCCNC(=N)N)C(=O)N[C@@H](CC(C)C)C(=O)O (H-RKP[N(4-hydroxyphenethyl)Gly]IL-OH) | 6.7 nM | 80 µM | 12000 | EC50 [3]: 840 nM; Emax [4]: 2.6; Emax [6]: 0.07 |
| CC[C@H](C)[C@H](NC(=O)[C@H](Cc1ccc(O)cc1)NC(=O)[C@@H]1CCCN1C(=O)[C@H](CCCCN)NC(=O)[C@@H](N)CCCCN)C(=O)N(CC(=O)O)CC(C)C | 1600 nM | – | – | – |

Further lines, with some results ahead:

| Ki [1] | Ki [2] | Ratio Ki (Homo sapiens) | Molecule | other results |
| --- | --- | --- | --- | --- |
| 63 nM | 0.1 µM | – | H-RRPYAL-OH [listing 1 of 2 here] | – |
| 330 nM and 1200 nM | 3 µM and 3.3 µM | – | CC[C@H](C)N(CC(=O)N[C@@H](CC(C)C)C(=O)O)C(=O)[C@H](Cc1ccc(O)cc1)NC(=O)[C@@H]1CCCN1C(=O)[C@H](CCCCN)NC(=O)[C@@H](N)CCCCN (H-KKPY[N(1S-Me-propyl)Gly]L-OH) | – |
| 4.3 nM | 32 µM | 7400 | CC[C@H](C)[C@H](NC(=O)CN(CCc1ccc(O)cc1)C(=O)[C@@H]1CCCN1C(=O)[C@H](CCCCN)NC(=O)[C@@H](N)CCCCN)C(=O)N[C@@H](CC(C)C)C(=O)O (H-KKP[N(4-hydroxyphenethyl)Gly]IL-OH) | EC50 [3]: 590 nM; Emax [4]: 3.1 |
| 24 nM | 0.011 µM | – | H-RAPYIL-OH [listing 1 of 2 here] | – |
| 8.8 nM | – | – | CC[C@H](C)[C@H](NC(=O)CN(CCc1ccc(O)cc1)C(=O)[C@@H]1CCCN1C(=O)[C@H](CCCNC(=N)N)NC(=O)[C@@H](N)CCCNC(=N)N)C(=O)N[C@@H](CC(C)C)C(=O)O | EC50 [3]: 480 nM; Activity [5]: Dose-dependent effect |
| 1300 nM | – | – | CC[C@H](C)[C@H](NC(=O)[C@H](Cc1ccc(O)cc1)NC(=O)[C@@H]1CCCN1C(=O)[C@H](CCCNC(=N)N)NC(=O)[C@@H](N)CCCNC(=N)N)C(=O)N[C@@H](C)C(=O)O | – |
| 20 nM | – | – | CC[C@H](C)[C@H](NC(=O)CN(CCc1ccccc1)C(=O)[C@@H]1CCCN1C(=O)[C@H](CCCN=C(N)N)NC(=O)[C@@H](N)CCCN=C(N)N)C(=O)N[C@@H](CC(C)C)C(=O)O | – |
| 21 nM | – | – | CC[C@H](C)[C@H](NC(=O)[C@H](Cc1ccc(O)cc1)NC(=O)[C@@H]1CCCN1C(=O)CN(CCCCN)C(=O)[C@@H](N)CCCCN)C(=O)N[C@@H](CC(C)C)C(=O)O | – |
| 0.74 nM | – | – | CC[C@H](C)[C@H](NC(=O)[C@H](Cc1ccc(O)cc1)NC(=O)[C@@H]1CCCN1C(=O)[C@H](CCCCN)NC(=O)CNCCCCN)C(=O)N[C@@H](CC(C)C)C(=O)O | – |
| 38 nM | – | – | CC[C@H](C)[C@H](NC(=O)CN(CCc1ccc(OC)cc1)C(=O)[C@@H]1CCCN1C(=O)[C@H](CCCN=C(N)N)NC(=O)[C@@H](N)CCCN=C(N)N)C(=O)N[C@@H](CC(C)C)C(=O)O | – |
